In ChEMBL document CHEMBL3244290, “N-Alkyl derivatives of (+/-)-alpha-methyldopamine” (J Med Chem, 1979):
Calls of active or inactive are those of the source. The rule behind the calls is not given here.

Tests used:
[1] = tested on: Rattus norvegicus; test: Induction of rotation in rat with unilateral denervation of caudate nucleus at 0.25 mg/kg, sc; type: functional, organism-based; parameters: dose 0.25 mg/kg
In short: (§1)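 Rats given a unilateral 6-hydroxydopamine injection into the substantia nigra. Compounds dosed subcutaneously and the rotations they induced were counted. Apomorphine served as the reference.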

[2] = tested on: Columbidae; test: Inhibition of apomorphine-induced pecking in pigeon at 3 umol/kg; type: functional
In short: (§2)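 Pigeons. Compounds given intramuscularly at up to 4 mg/kg to test induction of pecking. Antagonism of pecking induced by apomorphine (1.62 μM/kg) was also tested, and ED50 values were estimated.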

[3] = tested on: Rattus norvegicus; test: Induction of rotation in rat with unilateral denervation of caudate nucleus at 1 mg/kg, sc; type: functional, organism-based; parameters: dose 1 mg/kg; in short: as §1
[4] = tested on: Mus musculus; test: Toxicity in albino B.K.W mouse assessed as stereotyped behaviour at 20 to 80 mg/kg, sc; type: organism-based; parameters: dose 20-80 mg/kg, route subcutaneous; conditions: in vivo
In short: (§3)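 Mice dosed subcutaneously at 20, 40 and 80 mg/kg in 1 mL/kg, doses as free base. Climbing scored as all four paws on the wire, giving a climbing index (% time over 30 min after the first climb) and the maximum time of a single climb. Circling was tested in mice with a unilateral caudate-putamen electrolesion, pre-selected for circling of 7 or more revolutions/2 min in response to apomorphine. Stereotypy was also recorded.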

[5] = tested on: Canis familiaris; test: Toxicity in dog assessed as emesis at 2 mg/kg, sc; type: organism-based, Canis lupus familiaris; parameters: dose 2 mg/kg, route subcutaneous; conditions: in vivo
In short: (§4)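 Unanaesthetised dogs. For emesis, compound given sc and dogs watched 45 min for an emetic response. For antagonism, compound given sc and apomorphine 100 μg/kg 15 min later.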

[6] = tested on: Canis familiaris; test: Inhibition of apomorphine-induced emesis in dog at 2 mg/kg, sc; type: functional, organism-based; parameters: dose 2 mg/kg; conditions: Canis lupus familiaris; in short: as §4
[7] = Toxicity in pigeon assessed as pecking; conditions: columbidae; in short: as §2
[8] = species: Rattus norvegicus; test: Toxicity in Sprague-Dawley rat assessed as sniffing at 50 ug injection into nucleus accumbens; type: organism-based; conditions: in vivo, other
In short: (§5)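 Male Sprague-Dawley rats (250 ± 25 g) with stereotaxic guide cannulae aimed at the nucleus accumbens. Tested 10–14 days after surgery with a bilateral 1 μL infusion over 60 s; each rat used once and placement checked histologically. Locomotion counted by photocell cage. Stereotypy scored, where 3–4 = biting, gnawing or licking. Pretreatments given ip: α-methyl-p-tyrosine 250 mg/kg 6 h before, or haloperidol 0.1, propranolol 5 or aceperone 2.5 mg/kg 30 min before.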

[9] = species: Rattus norvegicus; test: Toxicity in Sprague-Dawley rat assessed as locomotor hyperactivity treated bilateral injection into nucleus accumbens at 50 ug; type: organism-based; conditions: in vivo, other; in short: as §5
[10] = species: Felis catus; test: Inhibition of field stimulation-induced positive ionotrophic response in cat atria; type: functional; conditions: Cardiac atrium
[11] = tested on: Mus musculus; test: Toxicity in albino B.K.W mouse assessed as circling behaviour at 20 to 80 mg/kg, sc; type: organism-based; parameters: dose 20-80 mg/kg, route subcutaneous; conditions: in vivo; in short: as §3
[12] = species: Canis lupus familiaris; test: Inhibition of electric stimulated dog right cardioaccelerator nerve; type: functional
In short: (§6)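 Dog cardioaccelerator nerve preparation under barbital (200 mg/kg) anaesthesia. Compounds given intravenously up to 1.0 mg/kg. Positive chronotropic responses read by cardiometer, with blood pressure taken from the right femoral artery.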

[13] = species: Felis catus; test: Inhibition of field stimulation-induced positive chronotrophic response in cat atria; type: functional; conditions: Cardiac atrium
[14] = tested on: Mus musculus; test: Toxicity in albino B.K.W mouse assessed as climbing behaviour at 20 to 80 mg/kg, sc; type: organism-based; parameters: dose 20-80 mg/kg, route subcutaneous; conditions: in vivo; in short: as §3
[15] = tested on: Canis familiaris; test: Increase in resting heart rate in dog at 0.5 mg/kg, iv by cardiotachometer; type: functional, organism-based; parameters: dose 0.5 mg/kg; conditions: Canis lupus familiaris
In short: (§7)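 Anaesthetised dog (barbital 200 mg/kg). Compounds given intravenously, highest dose tested 1.0 mg/kg. Blood pressure recorded from the right femoral artery and heart rate by cardiometer. Resting heart rate, blood pressure and positive chronotropic responses were assessed after dosing. Doses calculated as free base.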

[16] = species: Rattus norvegicus; test: Toxicity in Sprague-Dawley rat assessed as licking up to 50 ug injection into nucleus accumbens; type: organism-based; conditions: in vivo, other; in short: as §5
[17] = species: Rattus norvegicus; test: Toxicity in Sprague-Dawley rat assessed as biting up to 50 ug injection into nucleus accumbens; type: organism-based; conditions: in vivo, other; in short: as §5
[18] = tested on: Mus musculus; test: Toxicity in albino B.K.W mouse assessed as stereotyped head and limb movement at 40 to 80 mg/kg, sc; type: organism-based; parameters: dose 40-80 mg/kg, route subcutaneous; conditions: in vivo; in short: as §3
[19] = species: Rattus norvegicus; test: Toxicity in Sprague-Dawley rat assessed as gnawing up to 50 ug injection into nucleus accumbens; type: organism-based; conditions: in vivo, other; in short: as §5
[20] = tested on: Canis familiaris; test: Increase in blood pressure in dog at 0.5 mg/kg, iv by cardiotachometer; type: functional, Canis lupus familiaris; in short: as §7
[21] = tested on: Columbidae; test: Inhibition of apomorphine-induced pecking in pigeon; type: functional; in short: as §2
[22] = tested on: Canis familiaris; test: Increase in ionotrophic response in dog following field stimulation at 1 mg/kg, iv by cardiotachometer; type: functional, organism-based; parameters: dose 1 mg/kg; conditions: Canis lupus familiaris; in short: as §6
[23] = species: Rattus norvegicus; test: Toxicity in Sprague-Dawley rat assessed as sniffing at 12.5 to 50 ug injection into nucleus accumbens; type: organism-based; conditions: in vivo, other; in short: as §5
[24] = tested on: Rattus norvegicus; test: Induction of rotation in rat with unilateral denervation of caudate nucleus at 4 mg/kg, sc; type: functional, organism-based; parameters: dose 4 mg/kg; in short: as §1
[25] = tested on: Canis familiaris; test: Increase in heart rate in dog at 1 mg/kg, iv by cardiotachometer; type: functional, organism-based; parameters: dose 1 mg/kg; conditions: Canis lupus familiaris; in short: as §7
[26] = tested on: Canis familiaris; test: Increase in ionotrophic response in iv dosed dog following field stimulation assessed as minimum effective dose by cardiotachometer; type: functional, Canis lupus familiaris; parameters: unit not given here; in short: as §6
[27] = species: Rattus norvegicus; test: Toxicity in Sprague-Dawley rat assessed as hyperactivity treated intra-accumbens injection pretreated with haloperiodol; type: organism-based; conditions: in vivo, other; in short: as §5
[28] = species: Rattus norvegicus; test: Toxicity in Sprague-Dawley rat assessed as hyperactivity treated intra-accumbens injection pretreated with alpha-methyl-p-tyrosine; type: organism-based; conditions: in vivo, other; in short: as §5
[29] = species: Rattus norvegicus; test: Toxicity in Sprague-Dawley rat assessed as hyperactivity treated intra-accumbens injection; type: organism-based; conditions: in vivo, other; in short: as §5
[30] = tested on: Canis familiaris; test: Increase in heart rate in dog assessed as beats at 30 ug/kg, iv by cardiotachometer; type: functional, Canis lupus familiaris; in short: as §7
[31] = species: Rattus norvegicus; test: Toxicity in Sprague-Dawley rat assessed as hyperactivity treated intra-accumbens injection pretreated with propranolol; type: organism-based; conditions: in vivo, other; in short: as §5
[32] = species: Rattus norvegicus; test: Toxicity in Sprague-Dawley rat assessed as hyperactivity treated bilateral injection into nucleus accumbens; type: organism-based; conditions: in vivo, other; in short: as §5
[33] = species: Rattus norvegicus; test: Toxicity in Sprague-Dawley rat assessed as hyperactivity treated intra-accumbens injection pretreated with aceperone; type: organism-based; conditions: in vivo, other; in short: as §5
[34] = tested on: Canis familiaris; test: Increase in resting heart rate in dog at […], iv by cardiotachometer; type: functional, organism-based; conditions: Canis lupus familiaris; in short: as §7
[35] = tested on: Canis familiaris; test: Increase in blood pressure in dog at 30 ug/kg, iv by cardiotachometer; type: functional, Canis lupus familiaris; in short: as §7
[36] = species: Rattus norvegicus; test: Toxicity in Sprague-Dawley rat assessed as hyperactivity treated bilateral injection into nucleus accumbens at > 6.25 ug; type: organism-based; conditions: in vivo, other; in short: as §5
[37] = tested on: Canis familiaris; test: Increase in blood pressure in dog at 50 ug/kg, iv by cardiotachometer; type: functional, Canis lupus familiaris; in short: as §7
[38] = tested on: Canis familiaris; test: Increase in heart rate in dog assessed as beats at 50 ug/kg, iv by cardiotachometer; type: functional, Canis lupus familiaris; in short: as §7

| Compound | Activity [4] | Activity [5] | Activity [6] | Activity [7] | Activity [9] | inhibition [10] | Activity [11] | inhibition [12] | inhibition [13] | Activity [14] | Activity [24] | other results |
| --- | --- | --- | --- | --- | --- | --- | --- | --- | --- | --- | --- | --- |
| CN1CCc2cccc3c2[C@H]1Cc1ccc(O)c(O)c1-3 | – | – | – | – | – | – | – | – | – | – | – | Activity [1]: Active |
| COc1cc(CC(C)N)c(OC)cc1C (stereo unspecified) | – | – | – | – | – | – | – | – | – | – | – | inhibition [2]: Active |
| C[C@H](N)Cc1ccccc1 | – | – | – | – | – | – | – | – | – | – | – | Activity [3]: Active |
| Br.CCNC(C)Cc1ccc(O)c(O)c1 (racemic) | Non-toxic | Non-toxic | inactive | Non-toxic | Toxic | inactive | Non-toxic | inactive | inactive | Non-toxic | – | Activity [8]: Toxic |
| Br.CCN(CC)C(C)Cc1ccc(O)c(O)c1 (racemic) | Non-toxic | Non-toxic | inactive | Non-toxic | Toxic | inactive | Non-toxic | inactive | inactive | Non-toxic | – | Activity [15]: inactive; Activity [16]: Non-toxic; Activity [17]: Non-toxic; Activity [18]: Toxic; Activity [19]: Non-toxic; Activity [20]: <=10 mmHg; inhibition [21]: Active |
| Br.CCCN(CCC)C(C)Cc1ccc(O)c(O)c1 (racemic) | Non-toxic | Non-toxic | inactive | Non-toxic | Toxic | inactive | Non-toxic | inactive | inactive | Non-toxic | inactive | Activity [15]: inactive; Activity [22]: Active; Activity [23]: Toxic; Activity [25]: Active; MED [26]: 20; Activity [20]: <=10 mmHg |
| Br.CCCNC(C)Cc1ccc(O)c(O)c1 (racemic) | Non-toxic | Non-toxic | inactive | Non-toxic | – | inactive | Non-toxic | inactive | inactive | Non-toxic | inactive | Activity [27]: Non-toxic; Activity [28]: Non-toxic; Activity [16]: Toxic; Activity [29]: Toxic; Activity [30]: 35 bpm; Activity [31]: Toxic; Activity [32]: Toxic; Activity [33]: Toxic; Activity [17]: Toxic; Activity [34]: Active; Activity [19]: Toxic; Activity [35]: 35% |
| Br.CC(N)Cc1ccc(O)c(O)c1 (racemic) | Non-toxic | Non-toxic | inactive | Non-toxic | – | inactive | Non-toxic | inactive | inactive | Non-toxic | inactive | Activity [36]: Toxic; Activity [27]: Non-toxic; Activity [28]: Non-toxic; Activity [29]: Toxic; Activity [31]: Toxic; Activity [23]: Toxic; Activity [37]: 80%; Activity [33]: Toxic; Activity [34]: Active; Activity [38]: 50 bpm; inhibition [21]: Active |
